What was measured:
Format in all cases: functional
[1] = Growth inhibition of human SF539 cells incubated for 48 hrs by sulforhodamine B assay; conditions: SF-539, 48 h
Procedure, shortened: (§1)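 Cells were plated at 5,000–40,000 per well according to doubling time and preincubated 24 h at 37 °C in 5% CO2; time-zero plates were then TCA-fixed. Five concentrations (10-fold or ½-log dilutions, DMSO stock) were incubated 48 h. Cells were TCA-fixed, stained with 0.4% SRB and read at 515 nm. GI50 was taken where [(Ti−Tz)/(C−Tz)]×100 = 50.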

SK-MEL-5 = test: Growth inhibition of human SK-MEL-5 cells incubated for 48 hrs by sulforhodamine B assay; conditions: SK-MEL-5, 48 h; procedure, shortened: as §1
MDA-MB-231 = test: Growth inhibition of human MDA-MB-231 cells incubated for 48 hrs by sulforhodamine B assay; conditions: MDA-MB-231, 48 h; procedure, shortened: as §1
[2] = Growth inhibition of human Caki1 cells assessed as cell growth at 10^-8 M incubated for 48 hrs by sulforhodamine B assay; conditions: CAKI-1, 48 h, read-out: Activity
Procedure, shortened: (§2)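 Cells seeded at 5,000–40,000/well according to doubling time and preincubated 24 h at 37 °C, 5% CO2. Time-zero plates were TCA-fixed. DMSO concentrate was diluted in medium with 50 µg/ml gentamicin to give five concentrations (10-fold or ½ log steps), then exposed 48 h. Cells were TCA-fixed, stained with 0.4% SRB and read at 515 nm. Percent growth was taken against time-zero and control; GI50, TGI and LC50 derived.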

[3] = Growth inhibition of human DU145 cells assessed as cell growth at 10^-8 M incubated for 48 hrs by sulforhodamine B assay; conditions: DU-145, 48 h, read-out: Activity; procedure, shortened: as §2
[4] = Growth inhibition of human MOLT4 cells assessed as cell growth at 10^-7 M incubated for 48 hrs by sulforhodamine B assay; conditions: MOLT-4, 48 h, read-out: Activity
Procedure, shortened: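 Cells plated at 5,000–40,000/well according to doubling time and preincubated 24 h at 37 °C, 5% CO₂, with time-zero plates TCA-fixed. Drugs were kept as DMSO concentrates at 400× the top concentration and diluted in medium with 50 µg/ml gentamicin. Five 10-fold or ½-log dilutions were run for 48 h, followed by SRB staining and A515. Percent growth = (Ti−Tz)/(C−Tz)×100, or (Ti−Tz)/Tz×100 when Ti<Tz.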

CCRF-CEM = test: Growth inhibition of human CCRF-CEM cells assessed as cell growth at 10^-4 M incubated for 48 hrs by sulforhodamine B assay; conditions: read-out: Activity
Procedure, shortened: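 Leukemia line in the five-dose format: five concentrations from 10-fold or ½-log serial dilutions. Plated at 5,000–40,000 cells per well, preincubated 24 h, then compound added for 48 h at 37 °C, 5% CO₂. Sulforhodamine B absorbance read at 515 nm. Growth is computed against time-zero (Tz) and control (C) readings; GI₅₀ is where [(Ti−Tz)/(C−Tz)]×100 = 50.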

A549 = test: Growth inhibition of human A549/ATCC cells assessed as cell growth at 10^-4 M incubated for 48 hrs by sulforhodamine B assay; conditions: A549, 48 h, read-out: Activity
NCI-H460 = test: Growth inhibition of human NCI-H460 cells assessed as cell growth at 10^-4 M incubated for 48 hrs by sulforhodamine B assay; conditions: NCI-H460, 48 h, read-out: Activity
[5] = Growth inhibition of human SF295 cells assessed as cell growth at 10^-7 M incubated for 48 hrs by sulforhodamine B assay; conditions: SF-295, 48 h, read-out: Activity
[6] = Growth inhibition of human SNB19 cells assessed as cell growth at 10^-7 M incubated for 48 hrs by sulforhodamine B assay; conditions: SNB-19, 48 h, read-out: Activity
[7] = Growth inhibition of human LOXIMVI cells assessed as cell growth at 10^-4 M incubated for 48 hrs by sulforhodamine B assay; conditions: LOX IMVI, read-out: Activity
A498 = test: Growth inhibition of human A498 cells assessed as cell growth at 10^-4 M incubated for 48 hrs by sulforhodamine B assay; conditions: A498, 48 h, read-out: Activity
Procedure, shortened: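 Five-dose assay: five concentrations from 10-fold or ½-log serial dilutions. Cells are plated at 5,000–40,000 per well according to doubling time, grown 24 h, then exposed 48 h at 37 °C, 5% CO₂. Fixed with cold 50% TCA (final addition) for 60 min at 4 °C and stained with 0.4% SRB in 1% acetic acid. Bound dye is solubilized in 10 mM Tris base and read at 515 nm. GI₅₀ is where [(Ti−Tz)/(C−Tz)]×100 = 50, with a time-zero plate as Tz.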

SK-MEL-2 = test: Growth inhibition of human SK-MEL-2 cells assessed as cell growth at 10 uM incubated for 48 hrs by sulforhodamine B assay; conditions: SK-MEL-2, 48 h, read-out: Activity
SN12C = test: Growth inhibition of human SN12C cells assessed as cell growth at 10 uM incubated for 48 hrs by sulforhodamine B assay; conditions: read-out: Activity
[8] = Growth inhibition of human Hs 578T cells assessed as cell growth at 10^-7 M incubated for 48 hrs by sulforhodamine B assay; conditions: read-out: Activity
NCI-H226 = test: Growth inhibition of human NCI-H226 cells assessed as cell growth at 10^-8 M incubated for 48 hrs by sulforhodamine B assay; conditions: NCI-H226, 48 h, read-out: Activity
[9] = Growth inhibition of human LOXIMVI cells assessed as cell growth at 10^-8 M incubated for 48 hrs by sulforhodamine B assay; conditions: LOX IMVI, read-out: Activity
[10] = Growth inhibition of human SF539 cells assessed as cell growth at 10^-6 M incubated for 48 hrs by sulforhodamine B assay; conditions: SF-539, 48 h, read-out: Activity
Malme-3M = test: Growth inhibition of human MALME-3M cells assessed as cell growth at 10^-6 M incubated for 48 hrs by sulforhodamine B assay; conditions: read-out: Activity
NCI-H522 = test: Growth inhibition of human NCI-H522 cells assessed as cell growth at 10^-5 M incubated for 48 hrs by sulforhodamine B assay; conditions: NCI-H522, 48 h, read-out: Activity
[11] = Growth inhibition of human SF268 cells assessed as cell growth at 10^-5 M incubated for 48 hrs by sulforhodamine B assay; conditions: SF-268, 48 h, read-out: Activity
[12] = Growth inhibition of human SNB75 cells assessed as cell growth at 10 uM incubated for 48 hrs by sulforhodamine B assay; conditions: SNB-75, 48 h, read-out: Activity
[13] = read-out: LC50 (the source's name)
[14] = read-out: pLC50 (the source's name) (converted)

SMILES | GI50 ([1]; read-out: GI50) | TGI ([1]; read-out: TGI) | GI50 ([1]; read-out: pGI50 (converted)) | TGI ([1]; read-out: pTGI (converted)) | GI50 (SK-MEL-5; read-out: GI50) | CC50 (SK-MEL-5; [13]) | TGI (SK-MEL-5; read-out: TGI) | GI50 (SK-MEL-5; read-out: pGI50 (converted)) | CC50 (SK-MEL-5; [14]) | TGI (SK-MEL-5; read-out: pTGI (converted)) | GI50 (MDA-MB-231; read-out: GI50) | TGI (MDA-MB-231; read-out: TGI) | GI50 (MDA-MB-231; read-out: pGI50 (converted)) | TGI (MDA-MB-231; read-out: pTGI (converted)) | growth at 0.01 µM [2] | growth at 0.01 µM [3] | growth at 0.1 µM [4] | growth at 100 µM (CCRF-CEM) | growth at 100 µM (A549) | growth at 100 µM (NCI-H460) | other results
Clc1ccc(-c2nc(Nc3ccc(-c4nc5ccccc5[nH]4)cc3)nc(N3CCOCC3)n2)cc1 | 520 nM | 1830 nM | 525 nM | 1820 nM | 1690 nM | 5790 nM | 3130 nM | 1700 nM | 5750 nM | 3160 nM | 193 nM | 422 nM | 195 nM | 417 nM | 89% | 101% | 90% | -36% | -53% | -33% | growth at 0.1 µM [5]: 91%; growth at 0.1 µM [6]: 95%; growth at 100 µM [7]: 2%; growth at 100 µM (A498): -48%; growth at 10 µM (SK-MEL-2): -71.3%; growth at 10 µM (SN12C): -79.5%; growth at 0.1 µM [8]: 87%; growth at 0.01 µM (NCI-H226): 101%; growth at 0.01 µM [9]: 97%; growth at 1 µM [10]: 31%; growth at 1 µM (Malme-3M): 111%; growth at 10 µM (NCI-H522): -76%; growth at 10 µM [11]: -80%; growth at 10 µM [12]: -92.6%
c1ccc2[nH]c(-c3ccc(Nc4nc(N5CCCCC5)nc(N5CCOCC5)n4)cc3)nc2c1 | 2140 nM | 5750 nM | 2140 nM | 5750 nM | 1780 nM | 6110 nM | 3300 nM | 1780 nM | 6170 nM | 3310 nM | 2500 nM | 7520 nM | 2510 nM | 7590 nM | 90% | 102% | 100% | 5% | -12% | -45% | CC50 [1, 13]: 28500 nM; CC50 [1, 14]: 28200 nM; CC50 (MDA-MB-231; [13]): > 100000 nM; CC50 (MDA-MB-231; [14]): > 100000 nM; growth at 0.1 µM [5]: 94%; growth at 0.1 µM [6]: 98%; growth at 100 µM [7]: -65%; growth at 100 µM (A498): -90%; growth at 10 µM (SK-MEL-2): -20.6%; growth at 10 µM (SN12C): 52.4%; growth at 0.1 µM [8]: 94%; growth at 0.01 µM (NCI-H226): 84%; growth at 0.01 µM [9]: 96%; growth at 1 µM [10]: 89%; growth at 1 µM (Malme-3M): 98%; growth at 10 µM (NCI-H522): -24%; growth at 10 µM [11]: 5%; growth at 10 µM [12]: -0.68%

— ChEMBL document CHEMBL3808334, “Synthesis and in vitro evaluation of novel triazine analogues as anticancer agents and their interaction studies with bovine serum albumin” (Eur J Med Chem, 2016)
